This is a sample that favours compounds with a hit; in the whole collection about 1% have one here.
IMP-1 inh – inhibitors of Pseudomonas aeruginosa IMP-1 metallo-beta-lactamase; 0.45% of 290,000 active; AID 1556; inhibition, % at 5.6 µM; purified IMP-1, nitrocefin hydrolysis, epi-absorbance fluorescence;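 active = inhibition above the mean plus 3 SD of all compounds in the same screening run, cut at about 4.5% in these data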;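 note: 0% = IMP-1 with DMSO and 100% = DMSO wells lacking enzyme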
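System: purified recombinant IMP-1 beta-lactamase. Medium: Zinc- and detergent-supplemented HEPES buffer, pH 7.1. Compound: one 5.6 µM dose […]. Schedule: 15 min preincubation plus 25 min reaction at 25 °C. Technique: Epi-absorbance fluorescence, 480 nm excitation, 530 nm emission.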
VIM-2 inhibitor – inhibitors of Pseudomonas aeruginosa VIM-2 metallo-beta-lactamase | purified VIM-2, nitrocefin hydrolysis, epi-absorbance fluorescence | inhibition, % at 5.6 µM | 0.89% of 290,000 active;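 active = inhibition above the mean of all tested compounds plus 3 SD, cutoff set per screening run, cut at about 7.5% in these data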;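 note: red hydrolysis product quenches plate fluorescence so inhibitors raise well fluorescence; 0% = enzyme with DMSO and 100% = DMSO without enzyme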
PDI inh – PDI (human) enzyme inhibition. P07237. PDI insulin aggregation turbidity, A650, 90 min. inhibition, % at 10 µM. 0.052% of 350,000 active. AID 588391;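 active = mean inhibition across replicates of 30% or more, whatever share of single replicates reach that level; inconclusive = mean inhibition below 30% while every single replicate reaches 30%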
ERp5 inh – inhibitors of human ERp5; AID 651711; ERp5 insulin aggregation, absorbance 650 nm, 90 min; Q15084; 0.05% of 350,000 active; inhibition, % at 9.99 µM;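 active = mean replicate inhibition above about 25%, with every replicate also reaching it, limit read from the data, passing the limit was not always enough; inconclusive = only one of those two criteria met; inactive = neither criterion met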
Target sequence (Q15084 whole entry, looked up): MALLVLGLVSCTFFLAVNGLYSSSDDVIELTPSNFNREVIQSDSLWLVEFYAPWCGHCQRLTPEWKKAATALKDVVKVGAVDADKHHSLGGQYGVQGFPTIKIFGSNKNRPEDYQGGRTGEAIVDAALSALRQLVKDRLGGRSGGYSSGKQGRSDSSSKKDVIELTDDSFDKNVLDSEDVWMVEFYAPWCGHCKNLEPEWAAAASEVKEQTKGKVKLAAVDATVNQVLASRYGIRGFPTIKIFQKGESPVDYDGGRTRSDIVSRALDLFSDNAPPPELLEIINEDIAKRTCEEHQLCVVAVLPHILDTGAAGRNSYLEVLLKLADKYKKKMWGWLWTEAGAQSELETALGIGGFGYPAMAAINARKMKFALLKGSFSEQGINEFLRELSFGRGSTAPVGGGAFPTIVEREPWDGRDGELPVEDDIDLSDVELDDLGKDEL
PglD DTNB – inhibitors of Campylobacter jejuni PglD acetyltransferase | inhibition, % at 12.5 µM | 0.098% of 360,000 active | purified PglD enzyme, DTNB colorimetric CoA detection; in the data active = inhibition above about 16%, passing the limit was not always enough; inconclusive = no clear call, values can overlap the other calls
PvdQ inh – blocks Pseudomonas aeruginosa PvdQ acylase activity; AID 488965; inhibition, % at 10 µM; purified PvdQ acylase, fluorescence plate reader; 0.063% of 340,000 active; in the data active = inhibition above about 30%, passing the limit was not always enough; inconclusive = no clear call, values can overlap the other calls;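 note: 0% = vehicle neutral wells and 100% = reference inhibitor wells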
Numbers without * were called inactive; ? = inconclusive; . = not tested or not shown.

SMILES	IMP-1 inh	VIM-2 inhibitor	PDI inh	ERp5 inh	PglD DTNB	PvdQ inh
C[C@@H]1CN([C@H](C)CO)C(=O)Cc2cc(NC(=O)C3CCCCC3)ccc2O[C@@H]1CN(C)S(=O)(=O)c1ccc(F)cc1	.	.	.	-2	3	.
COc1ccc2c3c([nH]c2c1)[C@H](CO)N(C(=O)C1CCCCC1)CC31CCN(Cc2nccs2)CC1	.	.	.	5	.	.
CN1c2ccc(C3=CCCCC3)cc2[C@H]2[C@H](CCN2C(=O)C2CC2)[C@@H]1CO	.	.	.	-2	.	.
CN1CCN(S(=O)(=O)c2ccc(Cl)cc2)CC1	1	2	2	-2	-1	-18
CCn1c2ccccc2c2nc3ccccc3nc21	2	9.9*	6	.	.	-13
Cc1ccc(-n2sc3ccccc3c2=O)cc1S(=O)(=O)N1CCCCC1	-5	3	0	2	22*	-31
Cc1ccc(-c2cc(C(=O)NCCN3CCOCC3)no2)cc1	10*	-1	-1	.	2	-9
Cn1c2ccccc2c(=O)c2ccc(Cl)cc21	.	.	0	-8	-2	.
COC(=O)c1ccccc1NC1=C/C(=N\S(=O)(=O)c2cccs2)c2ccccc2C1=O	5.0*	4	1	-3	-3	-15
CCCCN(C)CCNC(=O)c1cc2c(=O)[nH]c3ccccc3c2n1C	-3	8.6*	-5	-1	-4	-9
CCN1C(=O)c2cccc3c(S(=O)(=O)Nc4ccc(O)c(C(=O)O)c4)ccc1c23	-3	8.2*	-9	-1	-11	-11
O=Cc1cc(N=Nc2cccc(C(=O)O)c2)ccc1O	13*	-4	-1	-5	.	-9
CCCC#Cc1ccc2c(c1)O[C@@H](CN(C)C(=O)c1ccccc1)[C@H](C)CN([C@@H](C)CO)S2(=O)=O	.	.	.	-4	2	.
COc1ccc(-c2ccc([C@H]3[C@@H](CO)N4C(=O)CNC[C@H]34)cc2)cc1	.	.	.	-3	.	.
O=C(NC1Cc2ccccc2C1)[C@@H]1[C@@H](CO)[C@@H]2Cn3c(cccc3=O)[C@@H]2N1C(=O)c1ccccn1	.	.	.	-1	0	.
CC(=O)c1ccc2c(c1)C1C=CCC1C(c1ccc(S(=O)(=O)N3CCOCC3)cc1)N2 (stereo unspecified)	-2	-3	12	.	.	-8
CCC(CO)[n+]1c(C)cc(/C=C2\Sc3ccccc3N2Cc2ccccc2)cc1C (stereo unspecified)	9.9*	-1	-2	-2	3	16
O=C(Nc1ccc(Cl)cc1)N1CCN(c2ccc3nnc(-c4ccc(F)cc4)n3n2)CC1	-1	2	13	.	5	3
N=c1c(C(=O)NCC2CCCO2)cc2c(=O)n3ccccc3nc2n1Cc1cccnc1 (stereo unspecified)	-1	8.0*	-7	.	2	-47
CSc1nc2nc(-c3cccs3)cc(C(F)(F)F)c2c(=O)[nH]1	-1	8	-13	2	-3	-13
C=CCn1c(-c2cccn(Cc3cccc(Cl)c3)c2=O)n[nH]c1=S	0	3	0	.	-2	8
CCn1c(=O)c(CCC(=O)NCCN2CCOCC2)c(C)c2c(C)nn(-c3ccccc3)c21	-2	9.6*	18	-1	0	1
O=C(O)C1CCCN(S(=O)(=O)c2ccc(F)cc2)C1 (stereo unspecified)	-3	-1	-8	.	10	1
CCC(=O)N1C[C@@H](C)[C@@H](OC)CN(C)C(=O)c2cc(NS(C)(=O)=O)ccc2OC[C@@H]1C	.	.	.	0	-2	.
CCc1ccc(NC(=O)CN(CC(=O)Nc2ccc(CC)cc2)CC(C)O)cc1 (stereo unspecified)	18*	2	3	3	6	-14
SMILES	IMP-1 inh	VIM-2 inhibitor	PDI inh	ERp5 inh	PglD DTNB	PvdQ inh
CCOC(=O)c1cnc2c(ccc3ccccc32)c1NCCN(C)C	0	12*	-11	-7	4	8
CCOC(=O)C1CCCN(C(=O)c2cc3c(C)nc4ccccc4c3o2)C1 (stereo unspecified)	-5	7.9*	-1	.	-3	-15
CCOc1ccc(C(=O)N(CC)CC(=O)Nc2ccc3c(c2)OCCO3)cc1OCC	.	.	7	8	7	-19
COc1ccc(N(C)C(=O)c2cc3c(Cl)nc4ccccc4c3s2)cc1	-5	-2	2	.	.	-15
CCCNC(=O)N1[C@@H]2CN(C(=O)c3ccccc3)c3ccccc3[C@@H]2[C@@H]1CO	.	.	.	.	2	.
COc1ccc(NC(=O)N(C)C[C@@H]2Oc3ccc(N(C)C)cc3CC(=O)N([C@@H](C)CO)C[C@@H]2C)cc1	.	.	.	-3	10	.
CCN(CC)CCCN(Cc1cc2cc(OC)c(OC)cc2[nH]c1=O)C(=O)Nc1ccccc1	-2	7.9*	2	.	4	-12
CN(CC1CCCO1)S(=O)(=O)c1ccc(C(=O)Nc2ccc(S(N)(=O)=O)cc2)cc1 (stereo unspecified)	4.8*	2	-7	0	-1	-13
COc1cccc(NC(=O)N[C@@H]2C=C[C@H](CC(=O)N3CCN(C)CC3)O[C@@H]2CO)c1	.	.	.	-3	.	.
CCOC(=O)c1cc(-c2ccccc2)nc2c1c(C)nn2-c1ccccn1	-7	-6	4	.	-4	-7
COC(=O)c1c(NC(=O)c2ccoc2C)sc(C)c1C	-2	-1	-1	-3	3	-8
Cc1c(Cc2ccccc2)c(=O)oc2c(CN(C)C)c(O)c(Cl)cc12	4.7*	-2	3	.	-1	-73
O=C(C[C@@H]1CC[C@@H](NC(=O)Nc2ccc3c(c2)OCO3)[C@@H](CO)O1)NCc1ccccc1	.	.	.	3	2	.
C[C@H]1CN([C@@H](C)CO)C(=O)Cc2cc(NC(=O)Cn3cnnn3)ccc2O[C@H]1CN(C)Cc1ccc(Cl)c(Cl)c1	.	.	.	0	-9	.
Cc1ccnc(NC(=O)Cc2ccc(-c3ccccc3)cc2)c1	12*	-2	0	6	.	-14
CCCNC(=O)N(C)C[C@@H]1Oc2ncc(-c3ccncc3)cc2C(=O)N([C@@H](C)CO)C[C@H]1C	.	.	.	0	-1	.
Cc1ccc(NC(=O)Cc2ccc(-c3ccccc3)cc2)nc1	12*	0	-19	1	5	0
C[C@@H](CN1C(=O)C(=O)NC[C@@H]1Cc1ccc(O)cc1)NC(=O)Cc1ccccc1	13*	-1	12	2	-4	-15
Cc1c(OC(=O)CNC(=O)OC(C)(C)C)ccc2c3c(c(=O)oc12)CCC3	-1	23*	-2	.	-6	-5
NC(=O)c1sc2nc(-c3ccco3)ccc2c1N	1	11*	1	.	-6	-8
CCCCNC(=O)c1oc2ccc(S(=O)(=O)N3CCCC3)cc2c1C	5.9*	-2	6	3	-4	-2
CCN(CC)CCN(C(=O)C1=COCCO1)c1nc2c(OC)ccc(OC)c2s1	-4	8.9*	4	-7	.	-10
S=c1[nH]nc(-c2ccncc2)n1CC1CCCO1 (stereo unspecified)	-6	11*	8	.	6	-5
